Structures are written as SMILES. Values after ≈ are worked out from the molar mass of the structure shown.

14 compounds from ChEMBL document CHEMBL1150066, “Cytotoxic activity of tetraprenylphenols related to suillin, an antitumor principle from Suillus granulatus” (J Nat Prod, 1992) can be followed below.

Holding throughout (type): functional, cell-based
The test system of experiment [1] is KB. As to the kind of experiment: Cytotoxicity against human KB cells after 72 hrs by MTT assay. In a few lines: (§1)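 Cells per well: NSCLC-N6 0.2×10^5, KB 0.1×10^5, P388 0.05×10^5, in RPMI 1640 with 5% fetal calf serum, penicillin/streptomycin and 2 mM glutamine. Test solution added at decreasing concentrations in duplicate wells, then 72 h at 37° in 5% CO2. MTT added for 4 h, formazan dissolved in […], A570 read. IC50 taken from the dose/effect curve relative to controls.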

For experiment [2], the system named is P388. As to the kind of experiment: Cytotoxicity against mouse P388 cells after 72 hrs by MTT assay. To be noted: P388, 72 h. In a few lines:
as §1

A short description of experiment [3]: Cytotoxicity against human NSCLC-N6 cells after 72 hrs by MTT assay. As to conditions: NSCLC-N6, 72 h; call rule not given here. In a few lines:
as §1

In experiment [4] the test system is KB. As to the kind of experiment: Cytotoxicity against human KB cells at 5 ug/ml after 72 hrs by MTT assay.
Experiment [5] in a line: Cytotoxicity against human NSCLC-N6 cells at 5 ug/ml after 72 hrs by MTT assay.
For experiment [6], the system named is P388. As to the kind of experiment: Cytotoxicity against mouse P388 cells at 5 ug/ml after 72 hrs by MTT assay.
In experiment [7] the test system is KB. As to the kind of experiment: Cytotoxicity against human KB cells at 10 ug/ml after 72 hrs by MTT assay.

For the compound `COc1ccc(OC(C)=O)c(C/C=C(\C)CC/C=C(\C)CC/C=C(\C)CCC=C(C)C)c1OC`, the results for the IC50 (in the experiment with KB [1]; with P388 [2]; in experiment [3]) were 7.5 mg/L (≈ 16 µM), 3.7 mg/L (≈ 7.89 µM) and 5.8 mg/L (≈ 12.4 µM), respectively.

Turning to `CC(=O)Oc1ccc2c(c1OC(C)=O)CCC(C)(CCCC(C)CCCC(C)CCCC(C)C)O2` (configuration not stated), the figures for the IC50 (in the experiment on KB [1]; with P388 [2]; in experiment [3]) were 1.1 mg/L (≈ 2.25 µM), 0.7 mg/L (≈ 1.43 µM) and 0.9 mg/L (≈ 1.84 µM), respectively.

Consider `CC(=O)Oc1cc(C/C=C(\C)CC/C=C(\C)CC/C=C(\C)CCC=C(C)C)c(OC(C)=O)c(OC(C)=O)c1`, for which the IC50 in the experiment with KB [1] turned out to be 0.9 mg/L (≈ 1.72 µM); in the experiment with P388 [2] it was 0.4 mg/L (≈ 0.762 µM); in experiment [3], 0.8 mg/L (≈ 1.52 µM).

On to `CC(=O)Oc1ccc2c(c1OC(C)=O)C=CC(C)(CC/C=C(\C)CC/C=C(\C)CCC=C(C)C)O2` (configuration not stated), for which the IC50 with KB [1] stood at 1 mg/L (≈ 2.08 µM); in the experiment with P388 [2], 0.3 mg/L (≈ 0.624 µM); in experiment [3] it was 0.7 mg/L (≈ 1.46 µM).

For the compound `CC(=O)Oc1ccc(OC(C)=O)c(OC(C)=O)c1CCC(C)CCCC(C)CCCC(C)CCCC(C)C` (configuration not stated), the concentration for half-maximal inhibition (IC50) is above 10 mg/L in the experiment with KB [1], above 16.6 mg/L in the experiment on P388 [2] and 9 mg/L (≈ 16.9 µM) in experiment [3].

For `COc1ccc(O)c(O)c1C/C=C(\C)CC/C=C(\C)CC/C=C(\C)CCC=C(C)C`, the figures for the half-inhibitory concentration (IC50) (with P388 [2]; in the experiment on KB [4]; in experiment [3]) were 2.8 mg/L (≈ 6.79 µM), “Not Active” and above 5 mg/L, respectively.

With `COc1c(O)cc(O)cc1C/C=C(\C)CC/C=C(\C)CC/C=C(\C)CCC=C(C)C`, the 50% inhibitory concentration (IC50) with KB [1] was determined as 5 mg/L (≈ 12.1 µM); in the experiment with P388 [2] it was 2.1 mg/L (≈ 5.09 µM); in experiment [3] it was 2.2 mg/L (≈ 5.33 µM).

With `CC(=O)Oc1c(O)ccc(O)c1C/C=C(\C)CC/C=C(\C)CC/C=C(\C)CCC=C(C)C`, the IC50 in the experiment with KB [1] came to 2.5 mg/L (≈ 5.67 µM); in the experiment with P388 [2], 0.9 mg/L (≈ 2.04 µM); in experiment [3] it was 2.9 mg/L (≈ 6.58 µM).

For `CC(C)=CCC/C(C)=C/CC/C(C)=C/CCC1(C)C=Cc2c(ccc(O)c2O)O1` (configuration not stated), the IC50 result (in experiment [5]; in the experiment on KB [4]; in the experiment on P388 [6]) was “Not Active” each time.

Take `CC(=O)Oc1ccc(O)c(O)c1CCC(C)CCCC(C)CCCC(C)CCCC(C)C` (configuration not stated): the IC50 with KB [1] turned out to be 6.3 mg/L (≈ 14 µM); in the experiment with P388 [2], 8.2 mg/L (≈ 18.3 µM); in experiment [3] it was 4.5 mg/L (≈ 10 µM).

With `CC(=O)Oc1c(O)cc(O)cc1C/C=C(\C)CC/C=C(\C)CC/C=C(\C)CCC=C(C)C`, the 50% inhibitory concentration (IC50) in the experiment on P388 [2] was 2.3 mg/L (≈ 5.22 µM); in the experiment on KB [4], “Not Active”; in experiment [3] it was 2.3 mg/L (≈ 5.22 µM).

On to `COc1ccc(OC)c(OC)c1C/C=C(\C)CC/C=C(\C)CC/C=C(\C)CCC=C(C)C`, for which the IC50 result with KB [7] was “Not Active”; in the experiment on P388 [2] it was above 10 mg/L; in experiment [3] it was above 10 mg/L.

As to `CC(=O)Oc1ccc(OC(C)=O)c(OC(C)=O)c1C/C=C(\C)CC/C=C(\C)CC/C=C(\C)CCC=C(C)C`, the half-inhibitory concentration (IC50) is 2 mg/L (≈ 3.81 µM) with KB [1], 5 mg/L (≈ 9.53 µM) with P388 [2] and 1.9 mg/L (≈ 3.62 µM) in experiment [3].

On to `CC(=O)Oc1ccc(O)c(O)c1C/C=C(\C)CC/C=C(\C)CC/C=C(\C)CCC=C(C)C` [TETRAPRENYLPHENOLSUILLIN], for which the IC50 was determined as 0.7 mg/L (≈ 1.59 µM) in the experiment on KB [1], 0.8 mg/L (≈ 1.82 µM) with P388 [2] and 1 mg/L (≈ 2.27 µM) in experiment [3].
